Two molecules from ChEMBL document CHEMBL4665801, “Pyrazole-Based Lactate Dehydrogenase Inhibitors with Optimized Cell Activity and Pharmacokinetic Properties” (J Med Chem, 2020) can be followed below.

The Cmax is the maximum level reached in the sampled fluid or tissue. For orientation: pIC50 means the negative decadic logarithm of the IC50, by convention in mol/L. The half-life is the time in which the quantity being followed falls by half. The term inhibition denotes the percentage by which the read-out fell short of the control. A lower inhibition goes with a response near the control.

pIC50: −log10 of the molar value.

Data set [1] can be described thus: Oral bioavailability in CD-1 mouse at 40 mg/kg and measured up to 24 hrs by LC/MS-MS analysis. The class given is ADME, organism-based. Particulars: in vivo. In short, it runs like this:
(§1)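 Male CD1 mice, 6–8 weeks, about 20–30 g, three per cohort. Dosed PO at 40 or 50 mg/kg, or IV at 10 mg/kg for reference, in PBS with […] (pH 7–8). Dorsal metatarsal blood was taken into heparin at 15 min to 24 h (PO) or 5 min to 24 h (IV). Plasma was frozen and quantified by LC–MS/MS.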

Data set [2] is described as follows: AUC last in CD-1 mouse at 40 mg/kg, po and measured up to 24 hrs by LC/MS-MS analysis. The data set is classed as ADME, organism-based. Set-up: route oral, dose 40 mg/kg, time <=24. Particulars: in vivo. In short, it runs like this:
as §1

Data set [3] is described as follows: Cmax in CD-1 mouse at 40 mg/kg, po and measured up to 24 hrs by LC/MS-MS analysis. Set-up: route oral, dose 40 mg/kg, time <=24. The data set is classed as ADME, organism-based. Particulars: in vivo. In short, it runs like this:
as §1

Data set [4] is described as follows: Terminal half life in CD-1 mouse at 40 mg/kg, po and measured up to 24 hrs by LC/MS-MS analysis. Particulars: in vivo. The data set is classed as ADME, organism-based. In short, it runs like this:
as §1

Data set [5] addresses T1, L-lactate dehydrogenase A chain (Homo sapiens, UniProt P00338). As to the kind of experiment: Inhibition of LDHA in human A673 cells assessed as decrease in lactate production incubated for 2 hrs by lactate oxidase-coupled fluorescence based assay. The class given is cell-based.
The target of data set [6] is T1, L-lactate dehydrogenase A chain. As to the kind of experiment: Inhibition of GS[HiBiT]GS-tagged LDHA (unknown origin) expressed in HEK-293T cells measured after 1 hr by […]. The class given is cell-based. In a few lines:
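HEK293T cells were transiently transfected for 24 h with CMV-driven LDHA carrying a C-terminal GS[HiBiT]GS tag, then reseeded at 2500 cells/well in DPBS with Ca/Mg and 1 g/L glucose. […] Cells were lysed with NP40, and 11S (100 nM final) plus furimazine was added.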
For orientation: HiBiT is a short tag that completes a luciferase, so light tracks the accessible tagged protein.

Data set [7] in a line: Half life in rat liver microsomes at 1 uM in presence of NADPH by LC-MS/MS. The data set is classed as ADME, Microsome. Background: Microsomes from liver hold many membrane-bound enzymes, among them those of drug oxidation.
Data set [8] concerns the target T2, CYP2C8 (Homo sapiens, UniProt P10632).
T2 sequence (P10632 whole entry): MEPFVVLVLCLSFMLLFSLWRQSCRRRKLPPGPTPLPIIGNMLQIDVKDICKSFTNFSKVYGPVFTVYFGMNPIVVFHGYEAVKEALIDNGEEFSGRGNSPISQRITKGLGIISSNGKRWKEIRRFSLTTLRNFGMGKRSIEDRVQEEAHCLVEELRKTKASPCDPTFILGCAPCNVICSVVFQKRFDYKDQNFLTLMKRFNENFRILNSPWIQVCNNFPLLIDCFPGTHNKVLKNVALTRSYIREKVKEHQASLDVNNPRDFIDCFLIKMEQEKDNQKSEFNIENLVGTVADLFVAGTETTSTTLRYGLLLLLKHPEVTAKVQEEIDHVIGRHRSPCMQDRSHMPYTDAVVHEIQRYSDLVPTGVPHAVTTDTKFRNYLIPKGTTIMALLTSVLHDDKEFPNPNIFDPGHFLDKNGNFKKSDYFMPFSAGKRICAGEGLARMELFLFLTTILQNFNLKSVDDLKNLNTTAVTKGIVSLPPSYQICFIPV
The data set is described as follows: Inhibition of CYP2C8 (unknown origin) at 10 uM relative to control. The data set is classed as ADME.

Data set [9] addresses T3, CYP2B6 (Homo sapiens, UniProt P20813).
T3 sequence (P20813 whole entry): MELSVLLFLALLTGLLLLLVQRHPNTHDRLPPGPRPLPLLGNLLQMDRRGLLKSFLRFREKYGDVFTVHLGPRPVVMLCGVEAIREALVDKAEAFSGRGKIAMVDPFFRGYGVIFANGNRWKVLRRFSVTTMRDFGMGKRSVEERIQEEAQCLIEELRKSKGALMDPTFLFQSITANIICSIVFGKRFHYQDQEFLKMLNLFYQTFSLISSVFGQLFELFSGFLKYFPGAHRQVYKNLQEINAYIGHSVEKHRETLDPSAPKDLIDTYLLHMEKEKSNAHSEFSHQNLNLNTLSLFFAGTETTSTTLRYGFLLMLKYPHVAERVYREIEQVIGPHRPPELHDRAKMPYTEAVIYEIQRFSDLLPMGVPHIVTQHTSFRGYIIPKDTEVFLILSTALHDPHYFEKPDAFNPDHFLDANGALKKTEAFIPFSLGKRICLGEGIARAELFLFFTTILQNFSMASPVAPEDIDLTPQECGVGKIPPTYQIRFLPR
The data set is described as follows: Inhibition of CYP2B6 (unknown origin) at 10 uM relative to control. The data set is classed as ADME.

In data set [10] the target is CYP2C9 (Homo sapiens, UniProt P11712). As to the kind of experiment: Inhibition of CYP2C9 (unknown origin) at 10 uM relative to control. The class given is ADME.
Data set [11] is described as follows: Oral bioavailability in CD-1 mouse at 50 mg/kg and measured up to 24 hrs by LC/MS-MS analysis. The data set is classed as ADME, organism-based. Particulars: in vivo. In short, it runs like this: (§2)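 Male CD1 mice, about 6–8 weeks old and 20–30 g, were dosed PO at 40 or 50 mg/kg in 0.1 M NaOH in PBS, pH 7–8.5, prepared the same day. Three mice per cohort. Dorsal metatarsal vein blood was collected into heparin at 15, 30 min and 1, 2, 4, 8, 12, 24 h. Plasma was spun at 4 °C, frozen at –75 °C and quantified by LC–MS/MS.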

Data set [12] can be described thus: AUClast in CD-1 mouse at 50 mg/kg, po and measured up to 24 hrs by LC/MS-MS analysis. The data set is classed as ADME, organism-based. Also noted: route oral, dose 50 mg/kg, time <=24. Particulars: in vivo. In short, it runs like this:
as §2

The nature of data set [13]: Cmax in CD-1 mouse at 50 mg/kg, po and measured up to 24 hrs by LC/MS-MS analysis. The data set is classed as ADME, organism-based. Also noted: route oral, dose 50 mg/kg, time <=24. Particulars: in vivo. In short, it runs like this: as §2
Data set [14] addresses T4, Cytochrome P450 2C8 (Homo sapiens, UniProt P10632).
T4 sequence (P10632 whole entry): T2 sequence (P10632 whole entry)
As to the kind of experiment: Inhibition of CYP2C8 (unknown origin) assessed as inhibitory concentration. The data set is classed as ADME.

Data set [15] deals with T5, Cytochrome P450 2B6 (Homo sapiens, UniProt P20813).
T5 sequence (P20813 whole entry): T3 sequence (P20813 whole entry)
As to the kind of experiment: Inhibition of CYP2B6 (unknown origin) assessed as inhibitory concentration. The class given is ADME.

Chain of CYP2C9 (P11712 whole entry): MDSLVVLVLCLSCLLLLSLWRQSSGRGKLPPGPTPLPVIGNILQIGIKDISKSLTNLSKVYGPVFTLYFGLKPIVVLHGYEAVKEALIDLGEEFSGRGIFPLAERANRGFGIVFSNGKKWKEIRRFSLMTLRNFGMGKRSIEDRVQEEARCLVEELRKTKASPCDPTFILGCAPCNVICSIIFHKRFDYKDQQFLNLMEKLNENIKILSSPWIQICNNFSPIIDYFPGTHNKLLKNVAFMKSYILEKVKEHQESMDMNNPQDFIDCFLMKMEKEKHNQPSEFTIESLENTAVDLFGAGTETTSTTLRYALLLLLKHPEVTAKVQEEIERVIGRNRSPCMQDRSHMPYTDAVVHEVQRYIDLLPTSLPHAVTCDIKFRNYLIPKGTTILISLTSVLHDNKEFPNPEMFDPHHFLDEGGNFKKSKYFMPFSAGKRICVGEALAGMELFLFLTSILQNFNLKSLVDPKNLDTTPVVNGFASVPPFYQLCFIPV

`Cc1ccc(C#Cc2cc(-c3nn(-c4nc(C(=O)O)cs4)c(CC4CC4)c3Cc3ccc(S(N)(=O)=O)c(F)c3)ccc2F)s1` had a F in [1] of 73.8%. In addition, the AUClast in [2] worked out at 31390 ng·h/mL. This molecule also showed a Cmax in data set [3] of 5260 ng/mL. Also, the “beta t1/2” value in data set [4] turned out to be 2.78 h. The pIC50 in data set [5] is 6.06; in [6] it was 6.97. Further, the half-life at 1 µM in data set [7] was over 2 h. Moreover, the inhibition at 10 µM in [8] was determined as 80%; in data set [9] it was 46%; in data set [10], 45%.
`Cc1ccc(C#Cc2cccc(-c3nn(-c4nc(C(=O)O)cs4)c(CC4CC4)c3Cc3ccc(S(N)(=O)=O)c(F)c3)c2)s1`: in [11], the F is on record as 64%. The molecule also displayed an AUClast in [12] of 53540 ng·h/mL. This molecule also returned a maximum concentration (Cmax) in data set [13] of 8830 ng/mL. Also, the results for the pIC50 in data set [5] and in data set [6] were 6.12 and 6.92, respectively. Further, the half-life at 1 µM in [7] was over 2 h. Further, the INH is 7.5 µM in data set [14] and 14 µM in data set [15].
